{"source": "PubChem BioAssay AID652011", "about": "(Sanford-Burnham Center for Chemical Genomics, 2013)", "note": "Where “and” joins values, the source holds several entries; their conditions need not be identical. Identical values can stand only once.", "data": [{"target": "Endothelial PAS domain-containing protein 1 (Homo sapiens) (UniProt Q99814)", "sequence (Q99814 whole entry, looked up, the tested form may be a part)": "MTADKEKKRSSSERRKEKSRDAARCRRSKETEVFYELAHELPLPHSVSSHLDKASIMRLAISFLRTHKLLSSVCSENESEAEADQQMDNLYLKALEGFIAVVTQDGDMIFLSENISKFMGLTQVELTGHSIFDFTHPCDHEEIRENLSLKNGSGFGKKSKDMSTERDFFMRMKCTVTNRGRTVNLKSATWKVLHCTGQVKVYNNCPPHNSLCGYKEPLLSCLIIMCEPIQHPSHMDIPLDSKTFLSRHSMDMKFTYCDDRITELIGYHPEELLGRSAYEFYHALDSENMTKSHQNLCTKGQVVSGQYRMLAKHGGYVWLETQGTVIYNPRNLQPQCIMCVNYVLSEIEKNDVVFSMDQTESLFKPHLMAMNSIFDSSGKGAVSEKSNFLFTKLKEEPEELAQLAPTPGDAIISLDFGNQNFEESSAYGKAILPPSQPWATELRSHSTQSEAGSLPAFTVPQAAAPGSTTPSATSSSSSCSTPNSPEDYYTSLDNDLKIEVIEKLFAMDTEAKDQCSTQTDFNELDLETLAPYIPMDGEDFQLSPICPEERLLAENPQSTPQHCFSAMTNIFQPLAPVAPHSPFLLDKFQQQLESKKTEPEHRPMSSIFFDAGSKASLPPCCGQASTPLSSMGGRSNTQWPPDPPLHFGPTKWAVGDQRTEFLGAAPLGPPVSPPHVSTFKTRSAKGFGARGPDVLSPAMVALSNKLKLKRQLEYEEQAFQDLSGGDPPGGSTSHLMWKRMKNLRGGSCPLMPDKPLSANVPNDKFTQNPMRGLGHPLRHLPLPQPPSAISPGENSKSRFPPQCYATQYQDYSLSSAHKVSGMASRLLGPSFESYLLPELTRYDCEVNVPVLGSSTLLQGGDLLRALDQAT", "experiment": "HIF-1a and HIF-2a reporter inhibitors, SAR follow-up, cell-based, luminescence, MIAPaCa-2, 786-0, panel (AID 652011)", "details": "MIAPaCa-2/PANC HIF reporter, luciferase luminescence, desferoxamine, overnight, HIF2a PANC, run 2; at 99 µM (top of the series)", "summary_of_the_method": "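Probe or stimulus – desferoxamine stimulus · Times – overnight compound incubation at 37 °C, 10 min reagent · Doses – compounds from 10 mM and 0.3125 mM stocks, 1% DMSO final · Technique – luminescence, One-Glo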", "values": [{"smiles": "CCNC(=O)CCc1nc(-c2cccc(OC)c2)no1", "inhibition": "-12.7%"}, {"smiles": "CC(C)(C)c1ccc(-c2noc(CCC(=O)Nc3cccc([N+](=O)[O-])c3)n2)cc1", "inhibition": "86.3%"}, {"smiles": "CC(C)NC(=O)CCc1nc(-c2ccc(C(C)(C)C)cc2)no1", "inhibition": "64.9%"}, {"smiles": "CCNC(=O)CCc1nc(-c2ccc(OCC)cc2)no1", "inhibition": "-15.1%"}, {"smiles": "CCC(C)NC(=O)CCc1nc(-c2ccccc2)no1", "note": "(stereo unspecified)", "inhibition": "-3.82%"}, {"smiles": "CC(C)(C)c1ccc(-c2noc(CCC(=O)NC3CCCC3)n2)cc1", "inhibition": "121%"}, {"smiles": "CC(C)(C)c1ccc(-c2noc(CCC(=O)NC3CCCCC3)n2)cc1", "inhibition": "104%"}, {"smiles": "CC(C)(C)c1ccc(-c2noc(CCC(=O)NCC3CCCO3)n2)cc1", "note": "(stereo unspecified)", "inhibition": "16.7%"}, {"smiles": "CC(C)(C)c1ccc(-c2noc(CCC(=O)NC3CC3)n2)cc1", "inhibition": "50%"}, {"smiles": "COc1ccccc1NC(=O)CCc1nc(-c2ccc(C(C)(C)C)cc2)no1", "inhibition": "123%"}, {"smiles": "CC(C)(C)c1ccc(-c2noc(CCC(=O)N3CCCCC3)n2)cc1", "inhibition": "106%"}, {"smiles": "CC(C)CNC(=O)CCc1nc(-c2ccc(C(C)(C)C)cc2)no1", "inhibition": "65.5%"}, {"smiles": "CCNC(=O)CCc1nc(-c2ccc(C(C)C)cc2)no1", "inhibition": "-41.3%"}, {"smiles": "COC(=O)CCc1nc(-c2ccc(C(C)(C)C)cc2)no1", "inhibition": "128%"}, {"smiles": "CCCCc1ccc(-c2noc(CCC(=O)NC(C)(C)C)n2)cc1", "inhibition": "89%"}, {"smiles": "CC(C)(C)c1ccc(-c2noc(CCC(=O)NC3CCC3)n2)cc1", "inhibition": "90.3%"}, {"smiles": "CC(C)(C)c1ccc(-c2noc(CCC(=O)O)n2)cc1", "inhibition": "124%"}, {"smiles": "CCNC(=O)CCc1nc(-c2cccc(C)c2)no1", "inhibition": "-15.7%"}, {"smiles": "O=C(O)CCc1nc(-c2ccccc2)no1", "inhibition": "45.4%"}, {"smiles": "CCC(C)NC(=O)CCc1nc(-c2ccc(C(C)(C)C)cc2)no1", "note": "(stereo unspecified)", "inhibition": "52.2%"}, {"smiles": "CCCCc1ccc(-c2noc(CCC(=O)NC(C)CC)n2)cc1", "note": "(stereo unspecified)", "inhibition": "37.9%"}, {"smiles": "CNC(=O)CCc1nc(-c2ccc(C)cc2)no1", "inhibition": "76.6%"}, {"smiles": "CCCCc1ccc(-c2noc(CCC(=O)NC)n2)cc1", "inhibition": "-4.31%"}, {"smiles": "CCC(C)NC(=O)CCc1nc(-c2ccc(C(C)C)cc2)no1", "note": "(stereo unspecified)", "inhibition": "38.4%"}, {"smiles": "CCOc1ccc(-c2noc(CCC(=O)O)n2)cc1", "inhibition": "109%"}, {"smiles": "CNC(=O)CCc1nc(-c2ccccc2)no1", "inhibition": "-73.5% and 30.8%"}, {"smiles": "CCc1ccc(-c2noc(CCC(=O)NC)n2)cc1", "inhibition": "-49.2%"}, {"smiles": "CCN(CC)C(=O)CCc1nc(-c2ccc(C(C)(C)C)cc2)no1", "inhibition": "76.8% and 78.5%"}, {"smiles": "CC(C)c1ccc(-c2noc(CCC(=O)NC(C)(C)C)n2)cc1", "inhibition": "90%"}, {"smiles": "CCNC(=O)CCc1nc(-c2ccc(CC)cc2)no1", "inhibition": "-47%"}, {"smiles": "C=CCNC(=O)CCc1nc(-c2ccc(C(C)(C)C)cc2)no1", "inhibition": "82%"}]}]}
